# Active and inactive are the calls of the source. The calls are words filed in the database; no cut-off is given here.
# How the values were obtained:
# [1] = Cytotoxicity in mouse parental BA/F3 cells incubated for 72 hrs by MTS assay; assay type: cell-based, BaF3
# [2] = Lipophilicity, log D of the compound at pH 7.4; assay type: physicochemical; conditions: buffer
# [3] = Permeability from apical to basolateral side in human Caco2 cells at 10 uM at pH 6.5; assay type: ADME, cell-based; conditions: Caco-2, pH 6.5, read-out: permeability
# Summary of the method: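 Caco2 permeability from A to B was measured at pH6.5 using a 10 μM compound solution, reported in units of 1E-6 cm/s.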
# [4] = Efflux ratio in human Caco2 cells at 10 uM at pH 6.5; conditions: Caco-2, pH 6.5
# [5] = Protein binding in mouse plasma assessed as unbound fraction level; assay type: ADME, cell-free
# [6] = Protein binding in human plasma assessed as unbound fraction level; assay type: ADME, cell-free
# [7] = Intrinsic clearance in mouse hepatocytes assessed per million cells; assay type: ADME, cell-based, Hepatocyte; conditions: read-out: CLH
# [8] = Intrinsic clearance in rat hepatocytes assessed per million cells; assay type: ADME, cell-based, Hepatocyte; conditions: read-out: CLH
# [9] = Intrinsic clearance in dog hepatocytes assessed per million cells; assay type: ADME, cell-based, Canis lupus familiaris, Hepatocyte; conditions: read-out: CLH
# [10] = molecular target: Voltage-gated inwardly rectifying potassium channel KCNH2 (Homo sapiens, UniProt Q12809); experiment: Inhibition of human ERG
# [11] = Clearance in CD1 mouse at 10 umol/kg, iv; assay type: ADME, organism-based; conditions: in vivo
# Summary of the method: (§1)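 PK was run in CD1 mice with an iv dose of 10 μMol/kg and an oral dose of 21 μMol/kg. Cl, Vdss, t1/2 and F% were derived.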
# [12] = Oral bioavailability in CD1 mouse at 21 umol/kg; assay type: ADME, organism-based; conditions: in vivo; summary of the method: as §1
# [13] = Volume of distribution at steady state in Han Wistar rat at 1 umol/kg, iv; assay type: ADME, organism-based; conditions: in vivo, read-out: Vdss
# Summary of the method: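 Han Wistar rat PK study using an iv dose of 1 μMol/kg and an oral dose of 2.1 μMol/kg. Clearance, Vdss, t1/2 and F% were derived.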
# [14] = Half life in Han Wistar rat at […], po; assay type: ADME, organism-based; conditions: in vivo
# [15] = Oral bioavailability in Han Wistar rat at […]; assay type: ADME, organism-based; conditions: in vivo
# [16] = Volume of distribution at steady state in dog […] at 1 umol/kg, iv; assay type: ADME, organism-based, Canis lupus familiaris; conditions: in vivo, read-out: Vdss
# [17] = Oral bioavailability in dog at […]; assay type: ADME, organism-based, Canis lupus familiaris; conditions: in vivo
# Mus musculus [18] = experiment: Inhibition of Kit exon 11 deletion (557 to 558 residues) and D816H mutant phosphorylation (unknown origin) transfected in mouse BA/F3 cells allografted in CB17 SCID mouse at 20 mg/kg, po administered as single dose measured after 8 hrs; assay type: functional, organism-based
# Summary of the method: (§2)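 A single 20 mg/kg p.o. dose was given to mice carrying exon 11 del/D816H Ba/F3 allografts. Tumor pKIT, pERK and pAKT were measured over a timecourse, with free compound cover tracked in the same study.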
# Mus musculus [19] = experiment: Inhibition of Kit exon 11 deletion (557 to 558 residues) and D816H mutant (unknown origin) transfected in mouse BA/F3 cells allografted in CB17 SCID mouse assessed as reduction in AKT phosphorylation at 20 mg/kg, po administered as single dose measured after 8 hrs; assay type: functional, organism-based; summary of the method: as §2
# Mus musculus [20] = experiment: Inhibition of Kit exon 11 deletion (557 to 558 residues) and D816H mutant (unknown origin) transfected in mouse BA/F3 cells allografted in CB17 SCID mouse assessed as reduction in AKT phosphorylation at 20 mg/kg, po administered as single dose measured after 24 hrs; assay type: functional, organism-based; summary of the method: as §2
# BaF3 [21] = experiment: Antitumor activity against mouse BA/F3 cells expressing Kit exon 11 deletion (557 to 558 residues) and D816H mutant (unknown origin) allografted in CB17 SCID mouse assessed as inhibition of tumor growth at 20 mg/kg, po bid measured on last day of dosing; assay type: functional; conditions: read-out: TGI
# Summary of the method: (§3)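 Ba/F3 cells bearing the KIT exon 11 del/D816H or exon 11 del/V654A mutation were grown as allografts in mice. Compounds were given p.o. once (QD) or twice daily (BD), and vehicle was given BD p.o. Tumor growth inhibition and regression (%) were taken on the last day of dosing. p-values were calculated relative to vehicle.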
# BaF3 [22] = experiment: Antitumor activity against mouse BA/F3 cells expressing Kit exon 11 deletion (557 to 558 residues) and D816H mutant (unknown origin) allografted in CB17 SCID mouse assessed as tumor regression at 2 mg/kg, po bid measured on last day of dosing; assay type: functional; summary of the method: as §3
# BaF3 [23] = experiment: Antitumor activity against mouse BA/F3 cells expressing Kit exon 11 deletion (557 to 558 residues) and D816H mutant (unknown origin) allografted in CB17 SCID mouse assessed as tumor regression at 20 mg/kg, po bid measured on last day of dosing; assay type: functional; summary of the method: as §3
# BaF3 [24] = experiment: Antitumor activity against mouse BA/F3 cells expressing Kit exon 11 deletion (557 to 558 residues) and V654 mutant (unknown origin) allografted in CB17 SCID mouse assessed as tumor regression at 2 mg/kg, po bid measured on last day of dosing; assay type: functional; summary of the method: as §3
# BaF3 [25] = experiment: Antitumor activity against mouse BA/F3 cells expressing Kit exon 11 deletion (557 to 558 residues) and V654 mutant (unknown origin) allografted in CB17 SCID mouse assessed as tumor regression at 20 mg/kg, po bid measured on last day of dosing; assay type: functional; summary of the method: as §3
# [26] = tested on: Mast/stem cell growth factor receptor Kit (Homo sapiens), P10721 [UNDEFINED MUTATION]
# [27] = tested on: Mast/stem cell growth factor receptor Kit (Homo sapiens), P10721 [UNDEFINED MUTATION]; remark: listed apart in the source
# [28] = molecular target: Vascular endothelial growth factor receptor 2 (Homo sapiens) (UniProt P35968)
# [29] = molecular target: Mast/stem cell growth factor receptor Kit (Homo sapiens) (UniProt P10721)
# [30] = molecular target: Mast/stem cell growth factor receptor Kit (Homo sapiens) (UniProt P10721); remark: listed apart in the source
# [31] = tested on: Mast/stem cell growth factor receptor Kit (Homo sapiens), P10721 [UNDEFINED MUTATION]; remark: listed apart in the source
# [32] = tested on: Mast/stem cell growth factor receptor Kit (Homo sapiens), P10721 [UNDEFINED MUTATION]; remark: listed apart in the source
# [33] = tested on: Mast/stem cell growth factor receptor Kit (Homo sapiens), P10721 [UNDEFINED MUTATION]; remark: listed apart in the source
# [34] = tested on: Mast/stem cell growth factor receptor Kit (Homo sapiens), P10721 [UNDEFINED MUTATION]; remark: listed apart in the source
# [35] = tested on: Mast/stem cell growth factor receptor Kit (Homo sapiens), P10721 [V560D]
# [36] = tested on: Mast/stem cell growth factor receptor Kit (Homo sapiens), P10721 [V560D,V654A]
# [37] = tested on: Mast/stem cell growth factor receptor Kit (Homo sapiens), P10721 [V560D,D816H]
# Mast/stem cell growth factor receptor Kit (Homo sapiens), P10721 [V560D,D816H], sequence (P10721 whole entry V560D/D816H): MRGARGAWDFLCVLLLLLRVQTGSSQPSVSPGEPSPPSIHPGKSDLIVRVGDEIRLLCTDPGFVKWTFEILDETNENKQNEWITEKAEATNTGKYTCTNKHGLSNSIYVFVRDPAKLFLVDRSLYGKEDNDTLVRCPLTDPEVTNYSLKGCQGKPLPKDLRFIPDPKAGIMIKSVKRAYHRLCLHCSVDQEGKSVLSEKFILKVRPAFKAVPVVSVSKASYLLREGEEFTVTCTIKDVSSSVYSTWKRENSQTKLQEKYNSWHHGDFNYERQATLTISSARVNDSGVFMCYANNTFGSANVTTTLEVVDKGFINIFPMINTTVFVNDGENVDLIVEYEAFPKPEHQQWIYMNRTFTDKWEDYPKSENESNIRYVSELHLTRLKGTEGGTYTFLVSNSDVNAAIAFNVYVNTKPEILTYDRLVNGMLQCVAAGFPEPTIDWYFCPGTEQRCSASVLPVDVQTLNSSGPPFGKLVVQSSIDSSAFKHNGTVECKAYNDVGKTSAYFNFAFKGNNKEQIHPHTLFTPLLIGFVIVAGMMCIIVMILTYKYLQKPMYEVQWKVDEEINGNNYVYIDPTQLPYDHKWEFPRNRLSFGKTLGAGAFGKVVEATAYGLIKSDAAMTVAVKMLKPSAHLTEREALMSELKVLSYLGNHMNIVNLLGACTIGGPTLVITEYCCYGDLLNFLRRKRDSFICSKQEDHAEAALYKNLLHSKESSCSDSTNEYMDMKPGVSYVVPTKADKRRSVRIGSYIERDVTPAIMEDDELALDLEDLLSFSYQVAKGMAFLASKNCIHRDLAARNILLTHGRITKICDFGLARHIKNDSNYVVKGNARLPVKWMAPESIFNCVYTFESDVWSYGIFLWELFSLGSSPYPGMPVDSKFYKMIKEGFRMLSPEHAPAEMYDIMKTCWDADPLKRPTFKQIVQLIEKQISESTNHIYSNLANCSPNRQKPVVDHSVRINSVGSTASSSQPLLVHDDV
# Mast/stem cell growth factor receptor Kit (Homo sapiens), P10721 [UNDEFINED MUTATION], sequence (P10721 whole entry, looked up, stated change not applied): as the sequence (P10721 whole entry V560D/D816H) above, with D560V, H816D counted along it
# Mast/stem cell growth factor receptor Kit (Homo sapiens), sequence (P10721 whole entry): as the sequence (P10721 whole entry V560D/D816H) above, with D560V, H816D counted along it
# Vascular endothelial growth factor receptor 2 (Homo sapiens), sequence (P35968 whole entry): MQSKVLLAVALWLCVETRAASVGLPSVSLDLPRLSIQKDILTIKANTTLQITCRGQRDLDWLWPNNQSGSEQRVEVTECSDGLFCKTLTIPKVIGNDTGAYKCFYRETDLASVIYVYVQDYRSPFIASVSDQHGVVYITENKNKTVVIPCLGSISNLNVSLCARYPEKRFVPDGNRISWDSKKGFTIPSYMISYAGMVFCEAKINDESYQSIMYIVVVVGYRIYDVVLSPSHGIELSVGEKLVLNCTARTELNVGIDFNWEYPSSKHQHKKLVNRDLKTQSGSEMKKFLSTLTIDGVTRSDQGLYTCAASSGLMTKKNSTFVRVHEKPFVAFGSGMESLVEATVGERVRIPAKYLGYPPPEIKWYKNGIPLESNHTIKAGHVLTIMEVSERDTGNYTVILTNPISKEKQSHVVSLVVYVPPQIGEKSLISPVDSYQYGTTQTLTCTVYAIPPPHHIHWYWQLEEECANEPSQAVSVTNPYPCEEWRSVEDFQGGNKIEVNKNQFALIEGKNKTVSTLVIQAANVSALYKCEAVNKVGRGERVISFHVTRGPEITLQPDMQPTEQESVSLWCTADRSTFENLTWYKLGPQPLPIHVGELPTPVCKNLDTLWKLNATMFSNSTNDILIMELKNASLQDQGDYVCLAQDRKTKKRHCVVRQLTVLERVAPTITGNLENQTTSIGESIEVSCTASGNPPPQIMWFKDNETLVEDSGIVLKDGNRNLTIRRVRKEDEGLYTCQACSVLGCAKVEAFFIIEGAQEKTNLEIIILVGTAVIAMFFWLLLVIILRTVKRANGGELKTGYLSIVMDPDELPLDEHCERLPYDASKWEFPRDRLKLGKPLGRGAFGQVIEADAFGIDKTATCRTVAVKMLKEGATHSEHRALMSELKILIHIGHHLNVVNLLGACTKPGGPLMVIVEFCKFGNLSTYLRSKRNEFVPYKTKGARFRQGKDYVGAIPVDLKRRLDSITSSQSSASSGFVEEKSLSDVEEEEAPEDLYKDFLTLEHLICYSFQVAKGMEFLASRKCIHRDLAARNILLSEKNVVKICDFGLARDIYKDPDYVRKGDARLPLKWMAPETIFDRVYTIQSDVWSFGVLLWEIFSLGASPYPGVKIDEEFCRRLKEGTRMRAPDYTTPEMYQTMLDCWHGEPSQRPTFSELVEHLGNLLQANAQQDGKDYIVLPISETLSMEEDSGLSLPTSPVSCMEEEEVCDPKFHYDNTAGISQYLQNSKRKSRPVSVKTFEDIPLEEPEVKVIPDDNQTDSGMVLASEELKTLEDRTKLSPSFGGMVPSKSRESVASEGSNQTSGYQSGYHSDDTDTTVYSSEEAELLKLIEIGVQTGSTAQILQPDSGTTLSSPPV
# Mast/stem cell growth factor receptor Kit (Homo sapiens), P10721 [V560D], sequence (P10721 whole entry V560D): as the sequence (P10721 whole entry V560D/D816H) above, with H816D counted along it
# Mast/stem cell growth factor receptor Kit (Homo sapiens), P10721 [V560D,V654A], sequence (P10721 whole entry V560D/V654A): as the sequence (P10721 whole entry V560D/D816H) above, with V654A, H816D counted along it
# Voltage-gated inwardly rectifying potassium channel KCNH2, sequence (Q12809 whole entry): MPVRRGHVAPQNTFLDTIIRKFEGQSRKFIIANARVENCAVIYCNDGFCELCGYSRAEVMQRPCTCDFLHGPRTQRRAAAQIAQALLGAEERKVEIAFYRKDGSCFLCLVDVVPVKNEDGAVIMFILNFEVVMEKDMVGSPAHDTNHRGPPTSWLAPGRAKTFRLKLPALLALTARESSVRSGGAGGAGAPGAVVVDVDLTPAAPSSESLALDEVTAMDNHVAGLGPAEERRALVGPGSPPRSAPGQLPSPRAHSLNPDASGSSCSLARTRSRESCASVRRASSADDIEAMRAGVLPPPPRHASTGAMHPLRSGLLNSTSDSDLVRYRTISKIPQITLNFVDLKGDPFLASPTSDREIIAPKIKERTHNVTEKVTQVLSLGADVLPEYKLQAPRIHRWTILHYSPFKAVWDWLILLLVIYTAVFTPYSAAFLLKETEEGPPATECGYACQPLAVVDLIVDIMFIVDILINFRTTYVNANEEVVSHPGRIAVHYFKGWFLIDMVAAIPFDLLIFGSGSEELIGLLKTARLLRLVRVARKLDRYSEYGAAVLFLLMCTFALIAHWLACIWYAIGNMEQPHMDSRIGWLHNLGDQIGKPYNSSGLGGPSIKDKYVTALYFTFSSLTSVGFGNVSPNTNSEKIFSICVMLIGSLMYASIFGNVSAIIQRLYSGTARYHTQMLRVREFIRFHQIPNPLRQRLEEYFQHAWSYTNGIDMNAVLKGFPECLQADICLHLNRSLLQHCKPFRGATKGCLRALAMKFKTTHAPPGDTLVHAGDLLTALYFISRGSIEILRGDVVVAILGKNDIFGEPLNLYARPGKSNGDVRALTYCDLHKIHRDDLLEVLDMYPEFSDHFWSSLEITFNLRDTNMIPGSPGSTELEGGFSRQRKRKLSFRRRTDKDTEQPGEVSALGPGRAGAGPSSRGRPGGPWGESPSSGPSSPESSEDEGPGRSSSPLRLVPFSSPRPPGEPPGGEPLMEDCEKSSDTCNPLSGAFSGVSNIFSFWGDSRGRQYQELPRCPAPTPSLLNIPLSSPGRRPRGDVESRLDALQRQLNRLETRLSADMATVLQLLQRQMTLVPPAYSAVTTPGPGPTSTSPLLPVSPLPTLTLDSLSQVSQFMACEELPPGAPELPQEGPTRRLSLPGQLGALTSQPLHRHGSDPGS
smiles,measurement,setting,value
COCCOc1cc(F)c2c(Nc3ccc(NC(=O)Cn4cc(C(C)C)nn4)cc3)ncnc2c1,GI50 at 72 h,[1],> 10000 nM
same,logD,[2],3
same,Papp A→B at 10 µM,[3],62.3 ×10⁻⁶ cm/s
same,efflux ratio at 10 µM,[4],2.6
same,fraction unbound,[5],0.049
same,fraction unbound,[6],0.035
same,hepatocyte CLint,[7],5 µL/min/1e6 cells
same,hepatocyte CLint,[8],17 µL/min/1e6 cells
same,hepatocyte CLint,[9],< 1 µL/min/1e6 cells
same,IC50,[10],> 33300 nM
same,clearance,[11],7 mL/min/kg
same,bioavailability,[12],100%
same,Vd,[13],0.6 L/kg
same,half-life,[14],3 h
same,bioavailability,[15],79%
same,Vd,[16],0.3 L/kg
same,bioavailability,[17],69%
same,inhibition,Mus musculus [18],Active
same,inhibition,Mus musculus [19],Active
same,inhibition,Mus musculus [20],Active
same,inhibition in vivo at 20 mg/kg,BaF3 [21],> 100%
same,Activity,BaF3 [22],0%
same,Activity,BaF3 [23],75%
same,Activity,BaF3 [24],44%
same,Activity,BaF3 [25],85%
same,GI50,[26],3 nM
same,GI50,[27],9 nM
same,GI50,[28],1380 nM
same,GI50,[29],51 nM
same,GI50,[30],8 nM
same,GI50,[31],3 nM
same,GI50,[32],14 nM
same,GI50,[33],3 nM
same,GI50,[34],4 nM
same,GI50,[35],1 nM
same,GI50,[36],7 nM
same,GI50,[37],18 nM
